High-throughput results deposited in PubChem BioAssay by Broad Institute.
Beta cell apopt: blocks beta cell apoptosis. INS-1E cytokine-induced death, ATP luminescence, 48 h; percent of positive-control rescue, neutral wells zero. protection from apoptosis, % (test concentration not listed). actives 0.8% (n = 300,000). AID 435005;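 active means Every replicate reaches about 75%, or at least half do and their mean reaches it too, limit read from the data; inconclusive means At least half of replicates reach the limit but their mean does not; inactive means Under half of replicates reach the limit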;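 further: higher means more ATP so stronger rescue from cytokine killing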
CSC inhib: blocks cancer stem cells; cancer stem cell-like cells viability, luminescence; inhibition, % at 7.5 µM; actives 1.1% (n = 300,000); in the data active means inhibition above about 75%; inconclusive means no clear call, values can overlap the other calls; tested in HMLE shEcad cells
PolyA inhibitor: yeast polyadenylation inhibition; actives 0.02% (n = 300,000); S. cerevisiae SKY197-pL101 polyadenylation reporter, beta-gal luminescence; efflux-impaired pdr1/pdr3 knockout yeast; score 100 = 6 SD above DMSO; activity score, % at 12 µM;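 active means lowest replicate activity score at least 50, where 100 means six control SD above control mean; inconclusive means lowest score under 50 but half or more replicates reach 50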;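 further: yeast exposed to compound for 9 h at 30 °C; higher score means more reporter readthrough which indicates perturbed polyadenylation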
T cruzi inh: blocks replication of Trypanosoma cruzi. T. cruzi beta-gal in NIH3T3, luminescence, 90 h. inhibition, % (concentration not given with the values). actives 1.4% (n = 300,000). AID 1885;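 active means mean inhibition across valid replicates above about 55%, limit read from the data; inconclusive means mean below that limit but half or more replicates reach it; inactive means mean below it, under half of replicates reach it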;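 further: signal also drops with host cell toxicity which is not excluded here; higher percent means less beta-gal luminescence so fewer parasites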
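assay system = mouse NIH/3T3 fibroblasts infected with β-gal-expressing T. cruzi Tulahuen C4 | input = 5,000 NIH/3T3 host cells per well | buffer or medium = DMEM plus 2% FBS | timing = 3 h host attachment, then at least 90 h co-culture | measured by = GalScreen luminescence, 60 min | evaluation = luminescence reflecting intracellular parasite burden, expressed as percent inhibition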
HIF act: HIF pathway transcriptional activation | U2OS HRE-luciferase reporter, luminescence; normalized: DMSO 0%, desferrioxamine 100% | activation, % at 7.5 µM (by protocol) | actives 0.32% (n = 300,000) | AID 1910;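 active means mean activation of at least 10% of the iron chelator positive control signal, with at least half of replicates also reaching 10%; inconclusive means mean and replicate majority disagree about reaching 10%; inactive means mean and most replicates under 10%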
Calb FLC: C. albicans growth modulation with fluconazole | growth inhibition, % (no concentration beside the values) | actives 0.57% (n = 300,000) | C. albicans CaCi-2 (fluconazole-resistant clinical isolate) + fluconazole, Alamar Blue growth, 48 h;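 active means growth inhibition above about 58% in most replicates, limit read from the data, passing the limit was not always enough; inconclusive means exactly half the replicates above a set limit; inactive means most replicates below a set limit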;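 further: all wells also contain fluconazole at 8 µg/ml as a sub-toxic cotreatment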
Hits are given with their value; - = inactive; ? = inconclusive; . = not tested or not shown; ! = a repeat was not active. Most compounds without a hit are left out; they make up all but 3.1% or so of the library.

SMILES	Beta cell apopt	CSC inhib	PolyA inhibitor	T cruzi inh	HIF act	Calb FLC
COc1ccc2cc(CN(Cc3cccnc3)Cc3nnnn3Cc3ccccc3)c(=O)[nH]c2c1	-	-	-	62.2	-	-
CC(C)N1C(=O)/C(=C/c2nc3ccccc3c(=O)n2-c2ccccc2)c2ccccc21	-	-	-	77.3	-	-
COc1ccc(C(=O)C2CCCN(Cc3cccc4c3OCO4)C2)cc1OC (stereo not drawn)	-	-	-	62	-	-
CC(=O)Nc1ccc(SCC(=O)c2cc(C)n(-c3ccccc3)c2C)cc1	-	83.6	-	-	-	-
CCc1cccc(NC(=O)CCS(=O)(=O)c2ccc(Br)cc2)c1	-	-	-	-	-	-
CCc1nc(N2CCN(C(C)=O)CC2)c2c3c(sc2n1)CC(C(C)(C)C)CC3 (stereo not drawn)	118	-	-	-	-	-
COc1ccc(N2CCN(c3nc4ccccn4c(=O)c3/C=C(\C#N)S(=O)(=O)c3ccccc3)CC2)cc1	-	-	-	-	-	-
CCCOC(c1ccccc1)(c1ccc(C(F)(F)F)cc1)C(Oc1nc(C)cc(C)n1)C(=O)O (stereo not drawn)	-	-	?	-	-	79
O=C(CN1CCN(S(=O)(=O)c2ccccc2)CC1)NC(=O)NCc1ccco1	-	-	-	-	-	-
CCCC(=O)NC(c1ccc(N(C)C)cc1)c1c(O)ccc2ccccc12 (stereo not drawn)	-	-	-	-	.	-
COc1ccc(OCCCC(=O)OC(C)C(=O)Nc2cccc(C(C)=O)c2)cc1 (stereo not drawn)	-	-	-	-	-	-
N#Cc1c(N)nc2c(c1-c1ccc3c(c1)OCO3)CCc1ccccc1-2	-	82	-	-	-	-
O=C(Nc1nnc(-c2ccncc2)o1)c1ccc2ccccc2c1	.	-	-	-	-	90.1
CC1=C(CC(=O)c2ccc(Cl)cc2)C(=O)c2ccccc2C1=O	99	-	-	-	-	-
CC1(C)CC2CC(C)(CN2C(=O)c2cc(-c3ccc(O)cc3)on2)C1 (stereo not drawn)	-	87	-	-	-	-
COc1cc(/C=N/N=C(N)N)ccc1OCc1ccccc1Cl	-	-	-	55.4	-	-
CNC(=S)N1CCN(CCNC2=CC(=O)CC(C)(C)C2)CC1	-	-	-	-	-	-
CC(=O)Nc1ccc(Nc2ccc3c4c(cc(=O)n3C)-c3ccccc3C(=O)c24)cc1	-	-	-	56	-	-
CN1CCN(c2ccc(NC(=O)c3ccc(-c4ccc(Br)cc4)o3)cc2)CC1	-	-	-	58	-	-
Cc1cc(C)c(C(=O)NC2CCCc3c2cnn3-c2cccc(C)c2C)o1 (stereo not drawn)	-	-	-	-	-	-
COc1cccc(CNCc2cccnc2)c1OCc1ccccc1	-	-	-	-	-	-
COc1cc(/C=N/NC(=O)c2cccc(NC(=O)c3ccccc3C)c2)ccc1O	.	-	-	-	-	-
Cc1cccc(NC(=S)N/N=C/c2cccc(O)c2)c1C	-	80.5	-	-	-	-
CCn1cc(C(=O)NC(C)C23CC4CC(CC(C4)C2)C3)cn1 (stereo not drawn)	-	-	-	-	-	-
CNc1nc(N)c([N+](=O)[O-])c(Nc2cccc(F)c2)n1	94	-	-	-	-	-
SMILES	Beta cell apopt	CSC inhib	PolyA inhibitor	T cruzi inh	HIF act	Calb FLC
CCN(CC)CCN(C(=O)CN1C(=O)c2ccccc2C1=O)c1nc2cc3c(cc2s1)OCO3	-	-	-	57.4	-	-
COc1ccc(CCNC(=O)CSc2nc(-c3ccco3)cc(C(F)(F)F)n2)cc1OC	-	-	-	-	-	-
COC(=O)CSc1nnc([C@H](Cc2ccccc2)NC(=O)OC(C)(C)C)o1	-	-	-	-	-	-
Cn1cnc([N+](=O)[O-])c1Sc1ccc(C(C)(C)C)cc1	-	-	-	-	-	-
COC(=O)Nc1nc(-c2cc(Cl)ccc2Cl)cs1	.	.	-	80.1	-	-
COc1ccc(CNc2nc(-c3cccnc3)nn2C(=O)C(C)C)cc1	.	.	-	-	-	-
O=C(NC(O)C(=O)c1ccccc1)c1ccccn1 (stereo not drawn)	-	.	-	-	-	-
NNC(=O)c1cc(-c2cccs2)nc2ccccc12	-	-	-	-	-	104
C/C(=N\OCC(=O)OCC(=O)NC(=O)c1ccccc1)c1ccc2c(c1)OCO2	-	-	-	-	-	-
Cc1cc(C)c(S(=O)(=O)c2ccc(F)cc2C)c(Cl)n1	-	-	-	55	-	-
CC(C)N1CCc2c(sc(NC(=O)c3ccc(C(=O)c4ccccc4)cc3)c2C(N)=O)C1	.	-	-	-	-	-
O=c1cc(C(Cl)(Cl)Cl)oc2c1ccc1ccccc12	-	116.4	-	69.0	-	-
CNc1ccc(Oc2nc([N+](=O)[O-])nn2C)cc1	-	-	-	68.6	-	-
COc1ccccc1-c1sc2cc3c(cc2c1-c1ccc(OCCN2CCCCC2)cc1)OCO3	-	.	.	.	.	.
CC(C)(C)c1cc(C(=O)NCCN2CCCC2)cc(C(C)(C)C)c1	-	-	-	71.0	-	-
COc1ccc2c(c1)C(C)=CC(C)(C)N2S(=O)(=O)c1ccc(Br)cc1	-	-	-	67.1	-	-
Cc1cc(-n2c(C)cc(C(=O)CSc3nnnn3-c3ccccc3)c2C)no1	-	-	-	-	-	-
O=C(Nc1nnc(-c2ccco2)o1)c1ccc(Cl)cc1	-	-	-	-	-	102.1
CCOc1cc(CNc2ccc3c(c2)OCCO3)cc(Br)c1OC	-	78	-	-	-	-
Cc1cccc(C(=O)Nc2nnc(-c3ccncc3)o2)c1	-	-	-	-	-	-
CCC(C)(C)N(C(=O)CCC(=O)Nc1cc(C)on1)C(C(=O)NC(C)(C)C)c1ccc(OC)cc1 (stereo not drawn)	-	-	-	-	-	-
Cc1ccc(Cl)cc1NC(=S)N/N=C/c1cccc2ccccc12	-	?	-	58.9	-	-
CN(Cc1ccccc1)C(=O)c1ccc(NC(=O)C2CCN(C(=O)OC(C)(C)C)CC2)cc1	-	-	.	.	.	.
O=C(Nc1ccncc1)c1ccc(Br)cc1	-	-	-	-	-	93
O=C(Nc1ccccc1Cl)c1cc[n+]([O-])cc1	-	-	-	-	-	-
O=C1c2cccnc2C(=O)N1CNc1ccc(Cl)cc1	-	-	-	-	-	134
COc1ccc(N2CCN(C(=O)c3cc(=O)c4cc(C)c(C)cc4o3)CC2)cc1	-	-	-	-	-	-
O=C(Nc1oc2ccccc2c(=O)c1-c1ccc(Cl)cc1)c1ccco1	-	-	-	-	.	-
